Test results as given in ChEMBL document CHEMBL5107947, “Estimating the cooperativity of PROTAC-induced ternary complexes using 19F NMR displacement assay” (RSC Med Chem, 2021).
Active and inactive are the calls of the source. The calls are words filed in the database; no cut-off is given here.

Key:
[1] = molecular target: T1, Von Hippel-Lindau disease tumor suppressor/Elongin B/Elongin C (Homo sapiens, UniProt P40337); experiment: Binding affinity to VCB E3 ligase (unknown origin) assessed as binary equilibrium dissociation constant by 19F NMR assay; assay type: protein-complex assay
[2] = molecular target: Von Hippel-Lindau disease tumor suppressor/Elongin B/Elongin C (Homo sapiens) (UniProt P40337+Q15370+Q15369); experiment: (§1) Displacement of (2S,4R)-N-(4-bromobenzyl)-4-hydroxy-1-(3,3,3-trifluoropropanoyl)pyrrolidine-2-carboxamide from VBC E3 ligase (unknown origin) binary complex by 19F NMR assay; assay type: protein-complex assay
In short: (§2)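 Competitive 19F CPMG NMR displacement of spy molecule 19 (50 μM) from VBC (1 μM) across a titration of PROTAC concentrations. Free spy alone and spy with VBC served as the 100% and 0% displacement controls. For ternary runs Brd4(2) was present at 10 μM.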

[3] = molecular target: T1, Von Hippel-Lindau disease tumor suppressor/Elongin B/Elongin C; experiment: Displacement of (2S,4R)-N-(4-bromobenzyl)-4-hydroxy-1-(3,3,3-trifluoropropanoyl)pyrrolidine-2-carboxamide from VBC E3 ligase (unknown origin) binary complex assessed as inhibition constant by 19F NMR assay; assay type: protein-complex assay
In short: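 Binary competition by 19F CPMG NMR, without Brd4(2): spy molecule 19 at 50 μM, VBC at 1 μM, titrated with increasing PROTAC concentrations. Spy molecule alone and spy molecule plus VBC served as 100% and 0% displacement references.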

[4] = molecular target: T1, Von Hippel-Lindau disease tumor suppressor/Elongin B/Elongin C; experiment: as §1; assay type: protein-complex assay; in short: as §2
Homo sapiens [5] = species on record: Homo sapiens; experiment: (§3) Co-operativity factor, ratio of Ki for displacement of (2S,4R)-N-(4-bromobenzyl)-4-hydroxy-1-(3,3,3-trifluoropropanoyl)pyrrolidine-2-carboxamide from VBC E3 ligase (unknown origin) binary complex assessed as inhibition constant to Ki for displacement of (2S,4R)-N-(4-bromobenzyl)-4-hydroxy-1-(3,3,3-trifluoropropanoyl)pyrrolidine-2-carboxamide from BRD4 bromodomain 2/VBC E3 ligase (unknown origin) ternary complex assessed as inhibition constant by 19F NMR assay
Homo sapiens [6] = species on record: Homo sapiens; experiment: as §3, with “SPR” for “19F NMR”
[7] = molecular target: T2, von Hippel-Lindau disease tumor suppressor/Bromodomain-containing protein 4/Elongin-B/Elongin-C (Homo sapiens, UniProt O60885+P40337+Q15369+Q15370); experiment: Displacement of (2S,4R)-N-(4-bromobenzyl)-4-hydroxy-1-(3,3,3-trifluoropropanoyl)pyrrolidine-2-carboxamide from BRD4 bromodomain 2/VBC E3 ligase (unknown origin) ternary complex assessed as inhibition constant by 19F NMR assay; assay type: protein assay
In short: (§4)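 19F CPMG NMR displacement of spy molecule 19 (50 μM) from VBC (1 μM) with increasing PROTAC concentrations, in the presence of 10 μM Brd4(2). Spectra of free spy molecule and spy molecule with VBC set 100% and 0% displacement.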

Homo sapiens [8] = species on record: Homo sapiens; experiment: as §3, with “ITC” for “19F NMR”
[9] = molecular target: T2, von Hippel-Lindau disease tumor suppressor/Bromodomain-containing protein 4/Elongin-B/Elongin-C; experiment: Displacement of (2S,4R)-N-(4-bromobenzyl)-4-hydroxy-1-(3,3,3-trifluoropropanoyl)pyrrolidine-2-carboxamide from BRD4 bromodomain 2/VBC E3 ligase (unknown origin) ternary complex by 19F NMR assay; assay type: protein assay; in short: as §4
[10] = Displacement of (2S,4R)-N-(4-bromobenzyl)-4-hydroxy-1-(3,3,3-trifluoropropanoyl)pyrrolidine-2-carboxamide from BRD3 bromodomain 1/VBC E3 ligase (unknown origin) ternary complex by 19F NMR assay; parameters: species or system Homo sapiens
[11] = Displacement of (2S,4R)-N-(4-bromobenzyl)-4-hydroxy-1-(3,3,3-trifluoropropanoyl)pyrrolidine-2-carboxamide from BRD3 bromodomain 2/VBC E3 ligase (unknown origin) ternary complex by 19F NMR assay; parameters: species or system Homo sapiens
[12] = Displacement of (2S,4R)-N-(4-bromobenzyl)-4-hydroxy-1-(3,3,3-trifluoropropanoyl)pyrrolidine-2-carboxamide from BRD3 bromodomain 1/VBC E3 ligase (unknown origin) ternary complex assessed as inhibition constant by 19F NMR assay; parameters: species or system Homo sapiens
[13] = Displacement of (2S,4R)-N-(4-bromobenzyl)-4-hydroxy-1-(3,3,3-trifluoropropanoyl)pyrrolidine-2-carboxamide from BRD3 bromodomain 2/VBC E3 ligase (unknown origin) ternary complex assessed as inhibition constant by 19F NMR assay; parameters: species or system Homo sapiens
Homo sapiens [14] = species on record: Homo sapiens; experiment: as §3, with “dual VBC” for “BRD4 bromodomain 2/VBC”, “[…]” for “19F NMR”
Homo sapiens [15] = species on record: Homo sapiens; experiment: as §3, with “dual VBC” for “BRD4 bromodomain 2/VBC”
[16] = molecular target: T1, Von Hippel-Lindau disease tumor suppressor/Elongin B/Elongin C; experiment: Displacement of (2S,4R)-N-(4-bromobenzyl)-4-hydroxy-1-(3,3,3-trifluoropropanoyl)pyrrolidine-2-carboxamide from dual VBC E3 ligase (unknown origin) ternary complex by 19F NMR assay; assay type: protein-complex assay
In short: (§5)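 Same 19F CPMG displacement format, with spy molecule 19 at 50 μM and VBC at 1 μM. PROTAC was titrated over a range of concentrations, with spy-only and spy+VBC spectra as the 100% and 0% displacement controls. IC50 was read as 50% dissociation of the spy–VBC complex.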

[17] = molecular target: T1, Von Hippel-Lindau disease tumor suppressor/Elongin B/Elongin C; experiment: Displacement of (2S,4R)-N-(4-bromobenzyl)-4-hydroxy-1-(3,3,3-trifluoropropanoyl)pyrrolidine-2-carboxamide from dual VBC E3 ligase (unknown origin) ternary complex assessed as inhibition constant by 19F NMR assay; assay type: protein-complex assay; in short: as §5

T2 sequence (P40337 whole entry, looked up, other chains not shown): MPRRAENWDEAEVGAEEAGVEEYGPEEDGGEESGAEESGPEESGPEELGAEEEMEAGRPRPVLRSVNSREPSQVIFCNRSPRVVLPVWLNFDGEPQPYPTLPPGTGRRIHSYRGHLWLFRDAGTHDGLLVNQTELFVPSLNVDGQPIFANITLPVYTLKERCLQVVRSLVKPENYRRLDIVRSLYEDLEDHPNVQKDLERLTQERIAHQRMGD
T2 sequence (Q15369 whole entry, looked up, other chains not shown): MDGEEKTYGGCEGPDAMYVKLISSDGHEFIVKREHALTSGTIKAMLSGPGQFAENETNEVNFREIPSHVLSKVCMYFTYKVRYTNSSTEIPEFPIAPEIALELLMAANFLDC
T2 sequence (Q15370 whole entry, looked up, other chains not shown): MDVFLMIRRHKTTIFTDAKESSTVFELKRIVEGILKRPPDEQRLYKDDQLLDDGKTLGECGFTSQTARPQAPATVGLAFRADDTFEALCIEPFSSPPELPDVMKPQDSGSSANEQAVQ
T1 sequence (P40337 whole entry, looked up): as the sequence (P40337 whole entry, looked up, other chains not shown) above
Von Hippel-Lindau disease tumor suppressor/Elongin B/Elongin C (Homo sapiens), sequence (P40337 whole entry, looked up): as the sequence (P40337 whole entry, looked up, other chains not shown) above
Von Hippel-Lindau disease tumor suppressor/Elongin B/Elongin C (Homo sapiens), sequence (Q15369 whole entry, looked up): as the sequence (Q15369 whole entry, looked up, other chains not shown) above
Von Hippel-Lindau disease tumor suppressor/Elongin B/Elongin C (Homo sapiens), sequence (Q15370 whole entry, looked up): as the sequence (Q15370 whole entry, looked up, other chains not shown) above

| Compound | Kd [1] [nM] | Ki [3] [nM] | IC50 [4] [nM] | Ratio Ki (Homo sapiens [5]) | Ki [7] [nM] | Ratio Ki (Homo sapiens [8]) | IC50 [9] [nM] | other results |
| --- | --- | --- | --- | --- | --- | --- | --- | --- |
| O=C(NCc1ccc(Br)cc1)[C@@H]1C[C@@H](O)CN1C(=O)CC(F)(F)F | 145000 |  |  |  |  |  |  |  |
| Cc1ncsc1-c1ccc(CNC(=O)[C@@H]2C[C@H](O)CN2C(=O)[C@@H](NC(=O)COCCOCCOCCOCCOCCOCC(=O)N[C@H](C(=O)N2C[C@@H](O)C[C@H]2C(=O)NCc2ccc(-c3scnc3C)cc2)C(C)(C)C)C(C)(C)C)cc1 |  |  |  |  |  |  |  | Activity [2]: Active |
| Cc1ncsc1-c1ccc(CNC(=O)[C@@H]2C[C@H](O)CN2C(=O)[C@@H](NC(=O)COCCOCCOCCOCCOCC(=O)N[C@H](C(=O)N2C[C@@H](O)C[C@H]2C(=O)NCc2ccc(-c3scnc3C)cc2)C(C)(C)C)C(C)(C)C)cc1 |  | 287 | 888 |  |  |  |  |  |
| CC(=O)N1c2ccc(-c3ccc(C(=O)NCCOCCOCCOCCOCC(=O)N[C@H](C(=O)N4C[C@H](O)C[C@H]4C(=O)NCc4ccc(-c5scnc5C)cc4)C(C)(C)C)cc3)cc2[C@H](Nc2ccc(Cl)cc2)C[C@@H]1C |  | 471 | 1140 | 0.8 | 597 | 0.6 | 1310 | Ratio Ki (Homo sapiens [6]): 0.4 |
| Cc1ncsc1-c1ccc(CNC(=O)[C@@H]2C[C@@H](O)CN2C(=O)[C@@H](NC(=O)COCCOCCOCCNC(=O)C[C@@H]2N=C(c3ccc(Cl)cc3)c3c(sc(C)c3C)-n3c(C)nnc32)C(C)(C)C)cc1 |  |  |  |  |  |  |  | IC50 [10]: 660 nM; IC50 [11]: 708 nM; Ki [12]: 118 nM; Ki [13]: 153 nM |
| Cc1ncsc1-c1ccc(CNC(=O)[C@@H]2C[C@@H](O)CN2C(=O)[C@@H](NC(=O)COCCOCCOCCOCCOCCOCC(=O)N[C@H](C(=O)N2C[C@H](O)C[C@H]2C(=O)NCc2ccc(-c3scnc3C)cc2)C(C)(C)C)C(C)(C)C)cc1 |  |  |  |  |  |  |  | Ratio Ki (Homo sapiens [14]): 7; Ratio Ki (Homo sapiens [15]): 7; IC50 [16]: 277 nM; Ki [17]: 39 nM |
| Cc1ncsc1-c1ccc(CNC(=O)[C@@H]2[C@H](F)[C@@H](O)CN2C(=O)[C@@H](NC(=O)COCCOCCOCCNC(=O)C[C@@H]2N=C(c3ccc(Cl)cc3)c3c(sc(C)c3C)-n3c(C)nnc32)C(C)(C)C)cc1 |  | 2060 | 3020 | 29 | 71 | 29 | 346 |  |
| CC(=O)N1c2ccc(-c3ccc(C(=O)NCCOCCOCC(=O)N[C@H](C(=O)N4C[C@H](O)C[C@H]4C(=O)NCc4ccc(-c5scnc5C)cc4)C(C)(C)C)cc3)cc2[C@H](Nc2ccc(Cl)cc2)C[C@@H]1C |  | 529 | 1210 | 0.4 | 1190 | 0.1 | 2110 | Ratio Ki (Homo sapiens [6]): 0.2 |

The next lines start with results.

| Kd [1] [nM] | Compound | Ki [3] [nM] | IC50 [4] [nM] | Ratio Ki (Homo sapiens [5]) | Ki [7] [nM] | Ratio Ki (Homo sapiens [8]) | IC50 [9] [nM] | other results |
| --- | --- | --- | --- | --- | --- | --- | --- | --- |
| 67000 | Cc1ncsc1-c1ccc(CNC(=O)[C@@H]2C[C@@H](O)CN2C(=O)CC(C)(C)C)cc1C(F)(F)F |  |  |  |  |  |  |  |
| 25000 | Cc1ncsc1-c1ccc(CNC(=O)[C@@H]2C[C@@H](O)CN2C(=O)C(F)(F)F)cc1 |  |  |  |  |  |  |  |
